Compound activity as filed in PubChem BioAssay.
Rows were chosen to be rich in hits. Some 1.9% of all compounds tested hit in one or more screens of this group.
Ins promoter up – insulin promoter activators in MIN6 cells, imaging, high-content screening, mouse beta cells; MIN6 insulin promoter-GFP reporter; hits give high values; z-score at 5 µM; hit rate 0.3% among 190,000; AID 1625, 2009;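 active = z-score above 3 at 5 µM with at least 500 cells counted in the well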
TbHK1 inh – Trypanosoma brucei hexokinase 1 inhibitors, primary screen, biochemical, G6PDH-coupled NADH absorbance, MLSCN library; hexokinase 1 [Trypanosoma brucei]; recombinant TbHK1, G6PDH-coupled NADH A340; inhibition, % at 10 µM; hit rate 0.11% among 220,000; AID 1430, 2008;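 active = inhibition of 50% or more in the single-dose primary screen; inactive = inhibition below 50%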
MT stabilizer – microtubule stabilizers in HeLa cells, primary screen, imaging, high-content imaging; HeLa tubulin immunostaining HCS, 24 h; share of cells brighter than vehicle mean+2SD; hit rate 0.83% among 200,000; % tubulin-high responders, % at 10 µM;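 active = plate Z-score above 3 for both tubulin-high and condensed-nucleus cell shares, with cell loss under 80%, at 10 µM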;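 note: anti alpha tubulin signal scored within the nucleus-defined area of each cell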
bCat nuc transl – modulators of beta-catenin nuclear translocation, primary screen, imaging, HeLa cells, immunofluorescence, high-content | nuclear translocation activity, % at 5 µM | hit rate 0.3% among 190,000 | AID 1665, 2009;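 active = nuclear translocation activity above 50% at 5 µM, with a well cell count of 50 or more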;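 note: per-cell ratio of nuclear to cytoplasmic median beta-catenin stain intensity; plate controls were DMSO negative control for no effect and GSK-3 inhibitor IX positive control for full effect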
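assay system = human HeLa cells, endogenous beta-catenin | times = compound treatment 24 h, 37°C, 5% CO2 | detection = Anti-beta-catenin immunofluorescence on PFA-fixed, Triton-permeabilized cells, DAPI nuclei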
Autophagy HCS – autophagy modulators in MEF cells, primary screen, imaging, high-content, MEF GFP-LC3; MEF GFP-LC3 puncta imaging; test concentration mostly 10 µM; hit rate 0.98% among 190,000; calls only at 10 µM (by protocol); AID 463193, 2010;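 active = percentage of spot-positive cells more than 3 SD above its plate mean, without a fluorescence outlier flag or 80% toxicity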;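 note: spot-positive cell cutoff set from DMSO-treated cells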
G6PDH ctr – Leuconostoc G6PDH inhibition, confirmation, counter-screen for TbHK1 inhibitor project, biochemical, DPI cherry-picked compounds, single concentration; inhibition, % at 10 µM; shares compounds with TbHK1 inh; hit rate 7% among 210; purified G6PDH, NADH absorbance, 1 h;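 active = at least 50% inhibition in the glucose-6-phosphate dehydrogenase coupled counterscreen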
TbHK1 confirm – TbHK1 inhibitor retest, confirmation, biochemical, DPI cherry-picked primary actives | shares compounds with TbHK1 inh | recombinant TbHK1, G6PDH-coupled NADH A340 absorbance | inhibition, % at 10 µM | hit rate 10% among 210;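 active = inhibition of at least 50% in both of the two screening runs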;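 note: 0% and 100% set by the maximum and minimum signal control wells on each plate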
* hit, by the source's call; i = inactive; . = no result shown.

SMILES	Ins promoter up	TbHK1 inh	MT stabilizer	bCat nuc transl	Autophagy HCS	G6PDH ctr	TbHK1 confirm
CCCn1c(SCC(=O)Nc2ccccc2CC)nnc1C(C)C	0.11	65*	5	1	i	3	2
Cc1oc(-c2ccccc2F)nc1CSCC(=O)NCc1ccc2c(c1)OCO2	-0.08	61*	4	-1	i	-21	0
O=c1c2nncn2c2cc(C(F)(F)F)ccc2n1CCNc1ncc(C(F)(F)F)cc1Cl	-0.69	-6	.	-2	.	.	.
NC(=O)SC/C(=N\S(=O)(=O)c1ccccc1)Nc1ccccc1	0.63	58*	4	-2	i	0	2
CNc1nc(-c2ccccc2)[n+](-c2ccc(C)cc2)s1	1.1	61*	7	0	i	17	85*
COc1ccc(CCN=C(N)NS(=O)(=O)c2ccc(C)cc2)cc1OC	-0.92	6	2	-1	i	.	.
Cc1ccc(S(=O)(=O)CCC(=O)OCn2nnc3ccccc3c2=O)cc1	-0.06	0	8	0	i	.	.
Cc1sc(NC(=O)CN(CCc2ccccc2)C(=O)C2CC2)c(C(N)=O)c1C	0.27	-1	2	1	i	.	.
CCN(CC)S(=O)(=O)c1ccc(C(=O)NCc2n[nH]c(=S)n2Cc2ccccc2)cc1	1.1	61*	4	2	i	-12	5
COc1cc(/C=N/NC(=O)c2cc(-c3cccs3)nc3ccccc23)ccc1O	-0.99	-67	.	-1	.	.	.
CC1(C)OC(=O)C(=CNc2ncccn2)C(=O)O1	0.07	52*	4	0	i	-27	-25
CCOC(=O)N1CCN(c2ccc(S(=O)(=O)N(Cc3ccccc3)Cc3ccccc3)cn2)CC1	-1.1	58*	6	-2	i	-46	7
Cc1ccccc1NC(=O)N1C2CCCC1CC(NC(=O)C1CC1)C2 (configuration not stated)	0.11	-1	5	-1	i	.	.
O=[N+]([O-])c1cc(/C=N\Nc2nccs2)ccc1O	-0.29	50*	1	5	i	-65	56*
CCN1CCN(c2cc(C)c3cc(NC(=O)c4ccncc4)ccc3n2)CC1	-1.9	-32	2	1	i	.	.
COC(=O)c1c(C)[nH]c(C(=O)CSc2ccc(Cl)cc2)c1C	-0.63	50*	1	0	i	-6	-11
Cc1nc2ccccc2n1C(=O)N(C)C	-0.55	8	2	-2	i	.	.
Cc1ccc(C(=O)CSC2=C(C#N)C(c3ccco3)C3=C(CC(C)(C)CC3=O)N2)cc1 (configuration not stated)	-1.7	-16	2	.	i	.	.
O=C(OCCN1C(=O)c2ccccc2C1=O)c1cnccn1	0.48	51*	5	-3	i	-13	-1
CS(=O)(=O)N1CCC(C(=O)N2CCc3ccccc3C2)CC1	0.78	5	3	0	i	.	.
O=C(O)CSc1cc(NS(=O)(=O)c2cccc([N+](=O)[O-])c2)c2ccccc2c1O	-0.35	63*	.	-2	.	74*	62*
Cc1ccc(N2CN(CCc3ccccc3)CNC2=S)cc1	.	-12	.	-1	.	.	.
NS(=O)(=O)c1ccc(N/N=C/c2ccc(O)c(O)c2O)c([N+](=O)[O-])c1	0.63	67*	.	1	.	-41	15
CCCN1C=CC(=C/C=C(\C#N)C(=O)OCC)C=C1	.	2	4	-2	i	.	.
O=C(O)C1CCCCC1C(=O)NCCCN1CCOCC1 (configuration not stated)	0.1	51*	3	3	i	-7	-3
SMILES	Ins promoter up	TbHK1 inh	MT stabilizer	bCat nuc transl	Autophagy HCS	G6PDH ctr	TbHK1 confirm
Cc1ccc(-c2nc(N)s[n+]2-c2ccccc2)cc1	0.08	98*	3	-2	i	14	95*
COc1ccc(-c2nc(-c3ccc(NC(=O)c4ccc(Br)o4)cc3)no2)cc1OC	-1.2	-4	3	-3	i	.	.
CCCCNc1c(N)n(CC(C)C)c(=O)[nH]c1=O	-0.13	-1	4	0	i	.	.
Cc1ccc(CNC(=O)CCS(=O)(=O)c2ccc(Br)cc2)cc1	-0.04	68*	4	.	i	-3	79*
Cc1ccc(-c2nnc3c4ccccc4c(C)nn23)cc1NC(=O)CN1CCOCC1	0.39	51*	4	0	i	-20	-11
COc1ccc(S(=O)(=O)Nc2nc3c(s2)CCCC3)cc1	-0.31	3	1	6	i	.	.
Clc1ccc(-c2nnc(NC3=NCCCCC3)o2)cc1	-0.17	50*	4	-2	i	-3	2
Clc1ccc(-n2ncc3c(NCc4ccco4)ncnc32)cc1	.	1	6	-3	i	.	.
Cc1ccc2c(c1)S/C(=C/c1ccc[n+](CCO)c1)N2C	.	-2	2	2	i	.	.
CC(O)c1nc2ccc(Cc3ccc4nc(C(C)O)[nH]c4c3)cc2[nH]1 (configuration not stated)	0.4	55*	6	1	i	-5	-7
CCC(=O)NC(c1cccs1)c1cc([N+](=O)[O-])c2cccnc2c1O (configuration not stated)	1	52*	2	.	i	-23	6
CCOC(=O)CC1COCCN1Cc1cn(C)nc1-c1ccccc1F (configuration not stated)	0.25	4	3	0	i	.	.
O=C(COc1ncnc2sccc12)N1CCN(C(=O)c2ccco2)CC1	-0.38	7	3	-2	i	.	.
CC(C)(C)OC(=O)N1CCN(c2ccc(NC(=O)Cn3nnc(-c4ccccc4)n3)cc2)CC1	0.22	11	5	0	i	.	.
CC(C)(C)OC(=O)NCC(=O)NCC(=O)OCc1ccccc1	0.64	53*	5	-1	i	3	1
Cc1cnc(C)c(N2CCC(C(=O)NCc3cccs3)CC2)n1	.	-19	3	.	i	.	.
CCCn1nc(C(=O)N2CCc3ccccc3C2)c2ccccc2c1=O	-0.63	3	3	2	i	.	.
O=C(Nc1ccc(Cl)cc1C(F)(F)F)C(Sc1nnc(-c2cccs2)o1)c1ccccc1 (configuration not stated)	0.34	0	14*	33	i	.	.
O=C(C/C=N\O)Nc1ccc(Oc2ccccc2)cc1	0.23	-4	5	-3	i	.	.
CCS(=O)(=O)c1ccc2oc(SCC(=O)NC34CC5CC(CC(C5)C3)C4)nc2c1	.	-6	1	.	i	.	.
